Among the data in paper PMC6142410 (Current Drug Discovery Technologies, 2018) are IC50 and PTx2 values, retold here.

Test [1] concerns the target human FXa (Homo sapiens, UniProt P00742). Kind of test: Factor Xa inhibition, chromogenic substrate assay. Format: biochemical. The procedure, abridged: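 Human FXa (0.0625 U/mL) and test compound in aqueous 5% (v/v) DMSO mixed in Tris-BSA buffer (0.2 M NaCl, 0.1 M Tris, 0.2% BSA, pH 7.4). Chromogenic substrate added to start the reaction, then 10 s stirring. OD at 405 nm followed over time against a DMSO-only reference. Inhibition = 1 − OD(inhibitor)/OD(reference). IC50 derived from the concentration dependence.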

For test [2], the system named is human plasma prothrombin time. The experiment in a line: Human plasma prothrombin time. Format: biochemical. The settings on record: concentration that doubled the prothrombin time in human plasma; Thromborel S. An outline of the steps: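 KM-2 control plasma mixed with test compound solution and incubated 1 min at 37°C. Clotting triggered with thromboplastin (ISI=1) and time read on a coagulometer. The concentration doubling PT was estimated by regression from dose-response curves.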

Sequence of human FXa (P00742 235-488 limits assumed): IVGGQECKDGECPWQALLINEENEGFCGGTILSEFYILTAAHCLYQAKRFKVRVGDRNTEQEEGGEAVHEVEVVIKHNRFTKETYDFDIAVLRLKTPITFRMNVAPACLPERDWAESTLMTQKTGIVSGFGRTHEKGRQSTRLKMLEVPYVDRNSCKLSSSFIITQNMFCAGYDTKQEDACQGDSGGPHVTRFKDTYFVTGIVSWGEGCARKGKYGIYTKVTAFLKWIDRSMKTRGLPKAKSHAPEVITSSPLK
Sequence of human FXa (P00742 41-179 partner limits assumed): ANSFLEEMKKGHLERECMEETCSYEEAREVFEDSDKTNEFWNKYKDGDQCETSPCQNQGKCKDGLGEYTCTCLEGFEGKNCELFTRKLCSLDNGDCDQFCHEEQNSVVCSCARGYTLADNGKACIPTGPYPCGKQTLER

For the compound `CNC(=O)N(C)c1ccc(C(=O)Nc2ccc(C)cc2C(=O)Nc2ccc(Cl)cn2)cc1` [Compound 117, N-(5-chloropyridin-2-yl)-5-methyl-2-[(4-{methyl[(methylamino)carbonyl]amino}benzoyl)amino]benzamide], in test [1], the concentration for half-maximal inhibition (IC50) stood at 0.15 ± 0.03 nM. Besides, the PTx2 in test [2] was found to be 2.0 ± 0.4 µM.

Consider `CC(=N)N(C)c1ccc(C(=O)Nc2ccc(C)cc2C(=O)Nc2ccc(Cl)cn2)c(F)c1` [Compound 302, N-(2-{[(5-chloropyridin-2-yl)amino]carbon-yl}-4-methylphenyl)-4-[ethanimidoyl(methyl)amino]-2-fluorobenzamide], for which it took 0.8 ± 0.2 nM to reach half-maximal inhibition in test [1] (IC50). The compound further displayed a PTx2 in test [2] of 0.09 ± 0.02 µM.

Consider `CC(=N)N(C)c1ccc(C(=O)Nc2ccc(Cl)cc2C(=O)Nc2ccc(Cl)cn2)c(F)c1` [Compound 303, N-(4-chloro-2-{[(5-chloropyridin-2-yl)amino]carbonyl}phenyl)-4-[ethanimidoyl (methyl)amino]-2-fluorobenzamide], for which, in test [1], inhibition was half-maximal at 1 ± 0.2 nM (IC50). This compound yielded a PTx2 in test [2] of 0.09 ± 0.02 µM.

On to `CC(=N)N(C)c1ccc(C(=O)Nc2ccc(C)cc2C(=O)Nc2ccc(Cl)cc2)cc1` [Compound 304, N-(4-chlorophenyl)-2-({4-[ethanimidoyl (methyl)amino]benzoyl}amino)-5-methylbenzamide], for which the IC50 in test [1] worked out at 1 ± 0.2 nM. The compound further displayed a PTx2 in test [2] of over 30 µM.

In turn, `COc1cc(N(C)C(C)=N)ccc1C(=O)Nc1ccc(C)cc1C(=O)Nc1ccc(Cl)cn1` [Compound 307, N-(2-{[(5-chloropyridin-2-yl)amino]carbonyl}-4-methylphenyl)-4-[ethanimidoyl(methyl)amino]-2-methoxybenzamide] displayed a concentration for half-maximal inhibition (IC50) in test [1] of 1 ± 0.2 nM. This compound also yielded a PTx2 in test [2] of 2.0 ± 0.4 µM.

The compound `CC(=N)N(C)c1ccc(C(=O)Nc2ccccc2C(=O)Nc2ccc(Cl)cn2)cc1` [Compound 310, N-(5-chloropyridin-2-yl)-2-({4-[ethanimidoyl (methyl)amino]benzoyl}amino)benzamide] gave an IC50 in test [1] of 2 ± 0.2 nM. Moreover, the PTx2 in test [2] is 0.50 ± 0.12 µM.

`CNC(=O)N(C)c1ccc(C(=O)Nc2ccc(C)cc2C(=O)Nc2ccc(Cl)cc2)cc1` [Compound 311, N-(4-chlorophenyl)-5-methyl-2-[(4-{methyl [(methylamino)carbonyl]amino}benzoyl)amino]benzamide]: the half-inhibitory concentration (IC50) in test [1] was 2 ± 0.3 nM. Further, the PTx2 in test [2] is over 30 µM.

As to `CNC(=O)N(C)c1ccc(C(=O)Nc2ccc(C)cc2C(=O)Nc2ccc(C)cc2)cc1` [Compound 312, 5-methyl-2-[(4-{methyl[(methylamino)carbonyl]amino}benzoyl)amino]-N-(4-methyl-phenyl)benzamide], the half-maximal inhibitory concentration (IC50) in test [1] turned out to be 0.15 ± 0.03 nM. Besides, the PTx2 in test [2] was 3.0 ± 0.6 µM.

Compound `CNC(=O)N(C)c1ccc(C(=O)Nc2ccccc2C(=O)Nc2ccc(Cl)cn2)cc1` [Compound 317, N-(5-chloropyridin-2-yl)-2-[(4-{methyl[ (methylamino)carbonyl]amino}benzoyl)amino]benzamide] registered a 50% inhibitory concentration (IC50) in test [1] of 0.25 ± 0.05 nM. In test [2], this compound showed a PTx2 of 3.0 ± 0.6 µM.
